In experiment [1] the test system is Staphylococcus aureus. Put plainly: Antibacterial activity against Staphylococcus aureus ATCC […] by two fold broth dilution method. In kind it is functional. In short, it runs like this: (§1)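 MIC was determined by twofold broth dilution in microplates, following NCCLS recommendations. Clinafloxacin, chloramphenicol and fluconazole served as positive controls. Values are given in μg/mL.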
On the technique in general: Dilution methods test growth across graded concentrations, often in twofold steps.

The test system of another experiment is Pseudomonas aeruginosa. Put plainly: Antibacterial activity against Pseudomonas aeruginosa by two fold broth dilution method. It is filed as functional. The procedure, abridged: as §1
The next experiment relates to Candida. Put plainly: Antifungal activity against Candida mycoderma by two fold broth dilution method. It is filed as functional. In short, it runs like this:
as §1

The next experiment has as its system Candida albicans. Put plainly: Antifungal activity against Candida albicans ATCC 76615 by two fold broth dilution method. It is filed as functional. In short, it runs like this: as §1
Experiment [2] relates to Micrococcus luteus. Put plainly: Antibacterial activity against Micrococcus luteus ATCC 4698 by two fold broth dilution method. In kind it is functional. The settings on record: NCTC 2665. The procedure, abridged: as §1
Experiment [3] is described as follows: Antibacterial activity against Bacillus proteus by two fold broth dilution method. It is filed as functional. In short, it runs like this:
as §1

A further experiment relates to Bacillus subtilis. Put plainly: Antibacterial activity against Bacillus subtilis ATCC 6633 by two fold broth dilution method. In kind it is functional. In short, it runs like this: as §1
The next experiment concerns Escherichia coli. Put plainly: Antibacterial activity against Escherichia coli JM109 by two fold broth dilution method. It is filed as functional. In short, it runs like this: as §1
Experiment [4] has as its system Staphylococcus aureus. Put plainly: Antibacterial activity against methicillin-resistant Staphylococcus aureus N 315 by two fold broth dilution method. In kind it is functional. The settings on record: N315. In short, it runs like this:
(§2)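 Twofold broth dilution in 96-well microtest plates following NCCLS guidance. Endpoint is the MIC (µg/mL), the lowest concentration that inhibits growth. Clinafloxacin, chloramphenicol and fluconazole served as positive controls.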

In experiment [5] the test system is Micrococcus luteus. Description: Ratio of chloramphenicol MIC to compound MIC for Micrococcus luteus ATCC 4698. It is filed as functional, NCTC 2665.
A further experiment has as its system Shigella dysenteriae. Put plainly: Antibacterial activity against Shigella dysenteriae by two fold broth dilution method. In kind it is functional. The procedure, abridged: as §2
Another experiment concerns Bacillus. Description: Ratio of clinafloxacin MIC to compound MIC for Bacillus proteus. It is filed as functional.

≈ marks a conversion by molar mass, not a printed value.

With `Cc1ccc(C2(Cn3cncn3)CO2)cc1` (racemic), the MIC (as a rule, the lowest concentration that inhibits growth of the organism) worked out at 256 µg/mL (≈ 1190 µM) in the experiment with Staphylococcus aureus [1]; 256 µg/mL (≈ 1190 µM) in the experiment with Pseudomonas aeruginosa; 1 µg/mL (≈ 4.65 µM) with Candida; 256 µg/mL (≈ 1190 µM) against Candida albicans; 1 µg/mL (≈ 4.65 µM) against Micrococcus luteus [2]; 256 µg/mL (≈ 1190 µM) in experiment [3]. The MIC against Bacillus subtilis came out at 8 µg/mL (≈ 37.2 µM); against Escherichia coli it was 256 µg/mL (≈ 1190 µM); against Staphylococcus aureus [4], 512 µg/mL (≈ 2380 µM); against Shigella dysenteriae it was 256 µg/mL (≈ 1190 µM). The Ratio with Micrococcus luteus [5] was determined as 8.
In the case of `O=C(O)c1cn(C2CC2)c2c(Cl)c(N3CCC(NCC(O)(Cn4cncn4)c4ccc(F)cc4F)C3)c(F)cc2c1=O` (racemic), the MIC against Staphylococcus aureus [1] turned out to be 0.5 µg/mL (≈ 0.829 µM); in the experiment on Pseudomonas aeruginosa it was 0.5 µg/mL (≈ 0.829 µM); against Candida it was 0.5 µg/mL (≈ 0.829 µM); in the experiment with Candida albicans it was 0.5 µg/mL (≈ 0.829 µM); against Micrococcus luteus [2], 0.5 µg/mL (≈ 0.829 µM); in experiment [3] it was 0.25 µg/mL (≈ 0.415 µM). Besides, the MIC in the experiment on Bacillus subtilis was found to be 0.5 µg/mL (≈ 0.829 µM); in the experiment on Escherichia coli, 1 µg/mL (≈ 1.66 µM); with Staphylococcus aureus [4], 0.25 µg/mL (≈ 0.415 µM); against Shigella dysenteriae it was 0.5 µg/mL (≈ 0.829 µM). Also, the Ratio in the experiment with Bacillus came out at 2.
For the molecule `OC(Cn1cncn1)(Cn1cncn1)c1ccc(F)cc1F` [FLUCONAZOLE], the MIC against Staphylococcus aureus [1] is over 512 µg/mL; against Pseudomonas aeruginosa, over 512 µg/mL; against Candida, 0.5 µg/mL (≈ 1.63 µM); against Candida albicans it was 0.5 µg/mL (≈ 1.63 µM); with Micrococcus luteus [2], over 512 µg/mL; in experiment [3], over 512 µg/mL. In addition, the MIC with Bacillus subtilis, in the experiment with Escherichia coli, with Staphylococcus aureus [4] and with Shigella dysenteriae was over 512 µg/mL each time.

For the origin of these results see ChEMBL document CHEMBL2062487, “Design, synthesis and evaluation of clinafloxacin triazole hybrids as a new type of antibacterial and antifungal agents” (2012).
